# Measured values taken from the M2OR odorant receptor database.
# Residue numbers refer to the chain shown, from its start.
# Tests used:
# Conditions in all cases: stereoisomer not certain
# OR2M3 M302T = test system: OR2M3 M302T
# Method in brief: (§1)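 Assay methods differ from source to source, frequently being transient luciferase assays in mammalian cell lines. For each receptor–molecule pair, the label responsive (active) applies when the original authors judged the measured signal statistically different from baseline, and non-responsive (inactive) applies otherwise.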
# OR2M3 R266H = test system: OR2M3 R266H
# Method in brief: as §1
# OR2M3 R293S = test system: OR2M3 R293S
# Method in brief: as §1
# OR2M3 V78I = test system: OR2M3 V78I
# Method in brief: as §1
# OR2M3 Y259H = test system: OR2M3 Y259H
# Method in brief: as §1
# OR2M4 (Homo sapiens) = target: T1, OR2M4 (Homo sapiens) (UniProt Q96R27)
# T1 sequence (whole entry): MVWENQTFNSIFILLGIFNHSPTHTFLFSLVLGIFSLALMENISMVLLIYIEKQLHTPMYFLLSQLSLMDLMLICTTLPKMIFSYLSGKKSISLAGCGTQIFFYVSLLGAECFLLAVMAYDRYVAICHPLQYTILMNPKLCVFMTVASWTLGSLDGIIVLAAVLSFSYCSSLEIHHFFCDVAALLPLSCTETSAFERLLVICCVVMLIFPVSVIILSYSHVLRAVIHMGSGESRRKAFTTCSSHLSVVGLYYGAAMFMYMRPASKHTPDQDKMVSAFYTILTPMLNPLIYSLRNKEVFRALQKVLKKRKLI
# Method in brief: as §1
# OR2M5 (Homo sapiens) = target: T2, OR2M5 (Homo sapiens) (UniProt A3KFT3)
# T2 sequence (whole entry): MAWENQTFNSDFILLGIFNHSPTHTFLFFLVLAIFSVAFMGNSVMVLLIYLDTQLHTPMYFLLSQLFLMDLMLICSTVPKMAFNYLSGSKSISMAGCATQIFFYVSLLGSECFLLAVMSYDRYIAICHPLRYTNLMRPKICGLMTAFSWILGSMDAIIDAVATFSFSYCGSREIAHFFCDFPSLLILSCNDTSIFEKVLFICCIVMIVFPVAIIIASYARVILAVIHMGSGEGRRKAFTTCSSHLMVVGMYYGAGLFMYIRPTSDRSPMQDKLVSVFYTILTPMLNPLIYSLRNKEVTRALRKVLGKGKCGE
# Method in brief: as §1
# OR2M5 A156G = test system: OR2M5 A156G
# Method in brief: as §1
# OR2M5 A160V = test system: OR2M5 A160V
# Method in brief: as §1
# OR2M5 D11G = test system: T3, OR2M5 D11G
# T3 sequence (whole entry): T2 sequence (whole entry) with D11G
# Method in brief: as §1
# Chain of OR2M3 Y259H (as listed by the source, stated change not applied): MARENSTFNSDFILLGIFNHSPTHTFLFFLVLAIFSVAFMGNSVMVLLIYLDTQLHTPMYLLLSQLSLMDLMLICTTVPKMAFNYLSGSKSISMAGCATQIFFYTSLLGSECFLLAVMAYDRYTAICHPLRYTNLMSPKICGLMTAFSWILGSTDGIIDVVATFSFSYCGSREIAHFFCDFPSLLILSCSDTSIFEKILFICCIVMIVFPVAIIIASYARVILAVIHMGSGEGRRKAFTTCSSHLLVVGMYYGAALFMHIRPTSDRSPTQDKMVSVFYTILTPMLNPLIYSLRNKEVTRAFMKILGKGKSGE
# Chain of OR2M3 R293S (as listed by the source, stated change not applied): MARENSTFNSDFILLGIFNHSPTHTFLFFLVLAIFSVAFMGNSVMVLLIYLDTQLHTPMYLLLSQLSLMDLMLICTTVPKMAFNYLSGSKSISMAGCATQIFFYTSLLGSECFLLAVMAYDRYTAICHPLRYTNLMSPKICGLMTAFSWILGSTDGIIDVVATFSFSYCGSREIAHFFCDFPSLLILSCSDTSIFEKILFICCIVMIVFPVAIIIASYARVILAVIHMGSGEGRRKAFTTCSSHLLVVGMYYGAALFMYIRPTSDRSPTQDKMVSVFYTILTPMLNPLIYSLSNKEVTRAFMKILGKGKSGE
# Chain of OR2M5 A160V (as listed by the source, stated change not applied): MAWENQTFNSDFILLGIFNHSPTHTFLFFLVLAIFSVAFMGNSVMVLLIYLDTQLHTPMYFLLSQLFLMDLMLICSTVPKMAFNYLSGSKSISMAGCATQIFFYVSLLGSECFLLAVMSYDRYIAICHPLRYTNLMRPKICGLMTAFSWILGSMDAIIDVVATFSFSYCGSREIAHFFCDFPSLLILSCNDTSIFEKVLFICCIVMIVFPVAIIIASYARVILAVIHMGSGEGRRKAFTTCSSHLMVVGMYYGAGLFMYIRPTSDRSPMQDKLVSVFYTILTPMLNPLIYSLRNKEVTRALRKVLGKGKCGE
# Chain of OR2M3 V78I (as listed by the source, stated change not applied): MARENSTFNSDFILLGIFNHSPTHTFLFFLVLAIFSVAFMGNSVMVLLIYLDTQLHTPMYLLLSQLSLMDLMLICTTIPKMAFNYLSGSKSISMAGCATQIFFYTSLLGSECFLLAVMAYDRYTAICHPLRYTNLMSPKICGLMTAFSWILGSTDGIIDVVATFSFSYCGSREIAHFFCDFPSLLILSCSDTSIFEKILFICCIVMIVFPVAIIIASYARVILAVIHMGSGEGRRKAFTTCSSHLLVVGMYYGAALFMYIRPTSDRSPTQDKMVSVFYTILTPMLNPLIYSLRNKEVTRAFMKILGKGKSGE
# Chain of OR2M3 R266H (as listed by the source, stated change not applied): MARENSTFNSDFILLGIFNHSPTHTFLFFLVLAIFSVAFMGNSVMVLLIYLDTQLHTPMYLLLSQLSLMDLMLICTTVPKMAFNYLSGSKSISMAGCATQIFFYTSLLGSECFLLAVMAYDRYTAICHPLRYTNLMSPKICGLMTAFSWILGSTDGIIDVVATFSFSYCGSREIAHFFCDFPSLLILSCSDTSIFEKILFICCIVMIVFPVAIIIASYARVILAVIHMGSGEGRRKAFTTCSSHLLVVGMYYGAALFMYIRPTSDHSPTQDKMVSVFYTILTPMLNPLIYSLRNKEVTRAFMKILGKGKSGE
# Chain of OR2M3 M302T (as listed by the source, stated change not applied): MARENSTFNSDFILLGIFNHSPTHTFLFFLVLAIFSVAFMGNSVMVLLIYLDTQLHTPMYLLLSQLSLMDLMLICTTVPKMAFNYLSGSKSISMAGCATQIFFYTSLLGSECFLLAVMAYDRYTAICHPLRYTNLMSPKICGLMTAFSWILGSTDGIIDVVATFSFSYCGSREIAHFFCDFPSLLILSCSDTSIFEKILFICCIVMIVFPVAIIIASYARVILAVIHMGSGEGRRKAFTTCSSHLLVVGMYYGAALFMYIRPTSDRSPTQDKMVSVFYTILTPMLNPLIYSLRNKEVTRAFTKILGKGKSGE
# Chain of OR2M5 A156G (as listed by the source, stated change not applied): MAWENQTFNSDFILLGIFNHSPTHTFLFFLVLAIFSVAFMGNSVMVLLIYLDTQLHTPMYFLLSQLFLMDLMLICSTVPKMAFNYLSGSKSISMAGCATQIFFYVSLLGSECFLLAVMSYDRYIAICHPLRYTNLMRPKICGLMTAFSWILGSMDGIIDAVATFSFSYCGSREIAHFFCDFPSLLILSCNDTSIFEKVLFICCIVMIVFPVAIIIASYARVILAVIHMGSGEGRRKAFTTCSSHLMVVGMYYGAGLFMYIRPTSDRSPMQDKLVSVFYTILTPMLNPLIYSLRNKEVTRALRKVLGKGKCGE
structure (smiles),measurement,setting,value
CCC(S)C(C)CO (stereo not drawn),odorant receptor agonist call,OR2M3 M302T,active
same,odorant receptor agonist call,OR2M3 R266H,active
same,odorant receptor agonist call,OR2M3 R293S,active
same,odorant receptor agonist call,OR2M3 V78I,active
same,odorant receptor agonist call,OR2M3 Y259H,inactive
same,odorant receptor agonist call,OR2M4 (Homo sapiens),inactive
same,odorant receptor agonist call,OR2M5 (Homo sapiens),inactive
same,odorant receptor agonist call,OR2M5 A156G,inactive
same,odorant receptor agonist call,OR2M5 A160V,inactive
CCC1OC(=O)C(O)=C1C (stereo not drawn),odorant receptor agonist call,OR2M4 (Homo sapiens),inactive
same,odorant receptor agonist call,OR2M5 (Homo sapiens),inactive
same,odorant receptor agonist call,OR2M5 D11G,inactive
CC(C)=CCCC(C)=CCO,odorant receptor agonist call,OR2M4 (Homo sapiens),inactive
CC(C)=CCCC(C)CC=O (stereo not drawn),odorant receptor agonist call,OR2M4 (Homo sapiens),inactive
CCCCC(S)C(C)CO (stereo not drawn),odorant receptor agonist call,OR2M4 (Homo sapiens),inactive
same,odorant receptor agonist call,OR2M5 (Homo sapiens),inactive
CCCCC1CCC(=O)O1 (stereo not drawn),odorant receptor agonist call,OR2M4 (Homo sapiens),inactive
COc1ccc(C)cc1,odorant receptor agonist call,OR2M4 (Homo sapiens),active
CC(C)(C)C1CCCCC1OCCCCO (stereo not drawn),odorant receptor agonist call,OR2M4 (Homo sapiens),inactive
CC(C)CCCC(C)(C)O,odorant receptor agonist call,OR2M4 (Homo sapiens),inactive
C=CCOC(=O)COCCC(C)C,odorant receptor agonist call,OR2M4 (Homo sapiens),inactive
CC(=O)OCc1ccccc1,odorant receptor agonist call,OR2M4 (Homo sapiens),inactive
CCCCCC(=O)C(C)C(C)=O (stereo not drawn),odorant receptor agonist call,OR2M4 (Homo sapiens),inactive
same,odorant receptor agonist call,OR2M5 (Homo sapiens),inactive
CC(=O)C=CC1=C(C)CCCC1(C)C,odorant receptor agonist call,OR2M4 (Homo sapiens),inactive
CCCCCC(S)C(C)CO (stereo not drawn),odorant receptor agonist call,OR2M4 (Homo sapiens),inactive
same,odorant receptor agonist call,OR2M5 (Homo sapiens),inactive
CC1=NC(C)C(C)S1 (stereo not drawn),odorant receptor agonist call,OR2M4 (Homo sapiens),inactive
same,odorant receptor agonist call,OR2M5 (Homo sapiens),inactive
same,odorant receptor agonist call,OR2M5 D11G,inactive
CCCCCC1C(=O)CCC1CC(=O)OC (stereo not drawn),odorant receptor agonist call,OR2M4 (Homo sapiens),inactive
Cc1cnc(C)c(C)n1,odorant receptor agonist call,OR2M4 (Homo sapiens),inactive
same,odorant receptor agonist call,OR2M5 (Homo sapiens),inactive
same,odorant receptor agonist call,OR2M5 D11G,inactive
CCC1OC(C)=C(O)C1=O (stereo not drawn),odorant receptor agonist call,OR2M4 (Homo sapiens),inactive
same,odorant receptor agonist call,OR2M5 (Homo sapiens),inactive
same,odorant receptor agonist call,OR2M5 D11G,inactive
CCCCCCCCC(OC(C)=O)OC(C)=O,odorant receptor agonist call,OR2M4 (Homo sapiens),inactive
CC1=C(O)C(=O)C(C)O1 (stereo not drawn),odorant receptor agonist call,OR2M4 (Homo sapiens),inactive
same,odorant receptor agonist call,OR2M5 (Homo sapiens),inactive
same,odorant receptor agonist call,OR2M5 D11G,inactive
CC(CO)CS (stereo not drawn),odorant receptor agonist call,OR2M4 (Homo sapiens),inactive
same,odorant receptor agonist call,OR2M5 (Homo sapiens),inactive
OCc1ccccc1,odorant receptor agonist call,OR2M4 (Homo sapiens),inactive
C=CC(C)(CCC=C(C)C)OC(C)=O (stereo not drawn),odorant receptor agonist call,OR2M4 (Homo sapiens),inactive
Cc1ccc(C(C)C)cc1O,odorant receptor agonist call,OR2M4 (Homo sapiens),inactive
CCCC(C)C(=O)OCC (stereo not drawn),odorant receptor agonist call,OR2M4 (Homo sapiens),inactive
CC1CCCCCCCCCCCCC(=O)C1 (stereo not drawn),odorant receptor agonist call,OR2M5 (Homo sapiens),inactive
CC1=C(O)C(=O)OC1C (stereo not drawn),odorant receptor agonist call,OR2M4 (Homo sapiens),inactive
same,odorant receptor agonist call,OR2M5 (Homo sapiens),inactive
same,odorant receptor agonist call,OR2M5 D11G,inactive
COC1CC2CC1C1CC(C=O)CC21 (stereo not drawn),odorant receptor agonist call,OR2M4 (Homo sapiens),inactive
CC=CC(=O)C1C(C)=CCCC1(C)C (stereo not drawn),odorant receptor agonist call,OR2M4 (Homo sapiens),active
CC(=O)c1c(C)c([N+](=O)[O-])c(C(C)(C)C)c([N+](=O)[O-])c1C,odorant receptor agonist call,OR2M5 (Homo sapiens),inactive
CC(CC=O)c1ccc(C(C)(C)C)cc1 (stereo not drawn),odorant receptor agonist call,OR2M4 (Homo sapiens),inactive
CCC=C(C)C(O)CCCCC (stereo not drawn),odorant receptor agonist call,OR2M4 (Homo sapiens),inactive
CC1=CCC2CC1C2(C)C (stereo not drawn),odorant receptor agonist call,OR2M4 (Homo sapiens),inactive
CCC(=O)C=CC1C(C)=CCCC1(C)C (stereo not drawn),odorant receptor agonist call,OR2M4 (Homo sapiens),inactive
CCc1ccc(CC(C)(C)C=O)cc1,odorant receptor agonist call,OR2M4 (Homo sapiens),inactive
CCCC(S)CCOC(C)=O (stereo not drawn),odorant receptor agonist call,OR2M4 (Homo sapiens),inactive
same,odorant receptor agonist call,OR2M5 (Homo sapiens),inactive
same,odorant receptor agonist call,OR2M5 D11G,inactive
CC1CC(C)(c2ccccc2)CO1 (stereo not drawn),odorant receptor agonist call,OR2M4 (Homo sapiens),inactive
CCCCCC1COCCC1OC(C)=O (stereo not drawn),odorant receptor agonist call,OR2M4 (Homo sapiens),inactive
Cc1occc(=O)c1OC(=O)C(C)C,odorant receptor agonist call,OR2M4 (Homo sapiens),inactive
CCCCCCC=CCCC=O,odorant receptor agonist call,OR2M4 (Homo sapiens),inactive
same,odorant receptor agonist call,OR2M5 (Homo sapiens),inactive
same,odorant receptor agonist call,OR2M5 D11G,inactive
